Calls of active or inactive are those of the source. No cut-off for these calls is given here.
Tests used:
[1] = target: T1, von Hippel-Lindau disease tumor suppressor/Bcl-2-like protein 1 (Homo sapiens, UniProt Q07817+P40337); experiment: Protac activity at VHL/BCL-XL in human MOLT-4 cells assessed as induction of BCL-XL degradation at 10 uM pretreated with VHL-032 followed by compound treatement measured after 12 hrs by Western blot analysis; assay type: cell-based
Outline: (§1)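 MOLT-4 cells were pretreated with 10 µM VHL-032 or 1 µM MG-132, followed by 12 h compound treatment. BCL-XL and β-actin were immunoblotted; blots representative of three experiments.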
Target sequence in this assay (P40337 whole entry, looked up): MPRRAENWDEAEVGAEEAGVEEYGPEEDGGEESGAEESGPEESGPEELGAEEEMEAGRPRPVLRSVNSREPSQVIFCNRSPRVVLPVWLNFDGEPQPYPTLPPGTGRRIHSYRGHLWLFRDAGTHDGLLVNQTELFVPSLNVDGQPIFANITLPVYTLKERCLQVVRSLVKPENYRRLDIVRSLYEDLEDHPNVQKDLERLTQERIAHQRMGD
Target sequence in this assay (Q07817 whole entry, looked up): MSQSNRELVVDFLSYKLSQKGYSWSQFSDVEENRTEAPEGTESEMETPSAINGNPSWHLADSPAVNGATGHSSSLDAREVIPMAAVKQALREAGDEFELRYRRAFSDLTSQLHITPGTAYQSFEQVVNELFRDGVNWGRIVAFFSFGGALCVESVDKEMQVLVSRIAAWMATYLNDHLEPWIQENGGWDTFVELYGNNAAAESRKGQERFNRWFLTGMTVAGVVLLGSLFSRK

[2] = target: T1, von Hippel-Lindau disease tumor suppressor/Bcl-2-like protein 1; experiment: Protac activity at VHL/BCL-XL in human MOLT-4 cells assessed as induction of BCL-XL degradation at 10 uM pretreated with MG-132 followed by compound treatement measured after 12 hrs by Western blot analysis; assay type: cell-based; outline: as §1
Target sequence in this assay (P40337 whole entry, looked up): as the sequence (P40337 whole entry, looked up) above
Target sequence in this assay (Q07817 whole entry, looked up): as the sequence (Q07817 whole entry, looked up) above

[3] = target: T1, von Hippel-Lindau disease tumor suppressor/Bcl-2-like protein 1; experiment: Protac activity at VHL/BCL-XL in human MOLT-4 cells assessed as decrease in BCL-XL protein level by densitometric analysis; assay type: cell-based
Outline: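 MOLT-4 or RS4;11 cells were treated at a range of concentrations for 16 h. BCL-XL was immunoblotted with β-actin loading control, and band densitometry was normalised to β-actin. Mean ± SD of three independent experiments in triplicate.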
Target sequence in this assay (Q07817 whole entry): as the sequence (Q07817 whole entry, looked up) above
Target sequence in this assay (P40337 whole entry): as the sequence (P40337 whole entry, looked up) above

MOLT-4 = experiment: Induction of apoptosis in human MOLT-4 cells assessed as early apoptotic cells at 10 nM measured after 48 hrs in presence of QVD by annexinV-FITC/propidium iodide staining based flow cytometry (reference value: 2%); assay type: functional
[4] = target: Apoptosis regulator Bcl-2 (Homo sapiens, UniProt P10415); experiment: Displacement of biotin-tagged MRPEPATIAQELRRIGDEFNA from C-terminal His-tagged human BCL-2 (1` to 211 residues) expressed in Escherichia coli measured after 2 hrs by AlphaScreen assay
Outline: (§2)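 AlphaScreen displacement, run with or without VCB. Anti-His acceptor beads were added for 1 h at room temperature, then streptavidin donor beads for 30 min in the dark. Ki was fitted by one-site competitive model from peptide concentration and measured Kd values; reported as mean ± SD of at least two experiments in triplicate.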

[5] = Binding affinity to C-terminal His-tagged human BCL-2 (1 to 211 residues) expressed in Escherichia coli/recombinant human VHL (54 to end residues) fused to human N-terminal GST-tagged elongin-C/elongin -B/N-terminal His-tagged CUL2/Rbx1 expressed in baculovirus infected Sf21 insect cells measured after 2 hrs by AlphaScreen assay
Outline: as §2, with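 “VCB. Biotin-Bim (80 nM, for BCL-2) or biotin-Bad (16 nM, for BCL-XL) was combined with serially diluted compound and 6×His protein in 25 mM HEPES pH 7.5, 100 mM NaCl, 0.1% BSA, 0.005% Tween 20.” for “VCB.”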

[6] = Binding affinity to human BCL-XL expressed in Escherichia coli/recombinant human VHL (54 to end residues) fused to human N-terminal GST-tagged elongin-C/elongin -B/N-terminal His-tagged CUL2/Rbx1 expressed in baculovirus infected Sf21 insect cells assessed as ternary complex formation at up to 100000 nM measured after 30 mins by AlphaLISA assay
Outline: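 Cell-free ternary complex AlphaLISA: 6×His-tagged BCL-XL, BCL-2 or MCL-1 (20 nM) mixed with serially diluted compound (4× dilution) and GST-VCB (20 nM) in 25 mM HEPES pH 7.5, 100 mM NaCl, 0.1% BSA, 0.005% Tween 20. After 30 min at room temperature, glutathione donor beads were added for 15 min, then anti-His acceptor beads for 45 min in the dark. Luminescence was plotted against log compound concentration.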

[7] = target: von Hippel-Lindau disease tumor suppressor/Apoptosis regulator Bcl-2 (Homo sapiens) (UniProt P10415+P40337); experiment: Binding affinity to Halo-tagged VHL/HiBiT-tagged BCL-2 (unknown origin) expressed in HEK293T cells assessed as ternary complex formation at up to 100000 nM measured after 6 hrs by NanoBRET assay; assay type: cell-based
Outline: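 NanoBRET in live HEK 293T cells. Cells were transfected with HaloTag-VHL (1 µg), HiBit-BCL-XL or HiBit-BCL-2 (10 ng) and LgBit (10 ng). After 24 h they were seeded at 2×10^4 per well in Opti-MEM with 4% FBS, with or without HaloTag 618 ligand, and held overnight. Serial compound doses were given for 6 h at 37 °C, then Nano-Glo substrate was added and mBRET ratios read. Mean ± s.e.m. of two experiments in triplicate.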

RS4-11 = experiment: Cytotoxicity against human RS4-11 cells assessed as reduction in cell viability measured after 48 hrs in presence of VHL-032 by MTS assay; assay type: functional, cell-based; settings: RS4-11, 48 h
Outline: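 RS4;11 cells were pretreated with 10 µM VHL-032, then exposed to compound for 48 h. Viability was read by MTS; three independent experiments in triplicate.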

Sequence of von Hippel-Lindau disease tumor suppressor/Apoptosis regulator Bcl-2 (Homo sapiens) (P10415 whole entry, looked up): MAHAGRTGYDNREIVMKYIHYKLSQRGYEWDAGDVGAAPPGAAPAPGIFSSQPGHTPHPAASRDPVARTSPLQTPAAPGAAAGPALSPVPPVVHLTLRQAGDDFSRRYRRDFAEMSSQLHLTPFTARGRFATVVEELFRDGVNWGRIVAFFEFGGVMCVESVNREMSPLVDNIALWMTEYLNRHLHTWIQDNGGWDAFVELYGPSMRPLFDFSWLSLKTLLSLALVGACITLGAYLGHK
Sequence of von Hippel-Lindau disease tumor suppressor/Apoptosis regulator Bcl-2 (Homo sapiens) (P40337 whole entry, looked up): as the sequence (P40337 whole entry, looked up) above
Sequence of Apoptosis regulator Bcl-2 (P10415 whole entry): as the sequence (P10415 whole entry, looked up) above

In the case of `Cc1ncsc1-c1ccc([C@H](C)NC(=O)[C@@H]2C[C@@H](O)CN2C(=O)[C@@H](NC(=O)CCCCCCCCC(=O)NC[C@]2(C)CCC(c3ccc(Cl)cc3)=C(CN3CCN(c4ccc(C(=O)NS(=O)(=O)c5ccc(N[C@H](CCN6CCOCC6)CSc6ccccc6)c(S(=O)(=O)C(F)(F)F)c5)cc4)CC3)C2)C(C)(C)C)cc1`, the Activity [1] is reported as “inactive”, the Activity [2] is reported as “inactive” and the DC50 [3] is reported as 14.3 nM. For the same compound, the Activity (MOLT-4) was 1%, the Kd [4] was 1.22 nM and the Kd [5] was 0.53 nM. The Activity [6] was “Active”, the Activity [7] was “Active” and the IC50 (RS4-11) was 209 nM.
